Hits are enriched below; roughly 1% of the tested compounds scored in any of these assays.
Neddyl block: inhibitors of cullin neddylation, primary screen, biochemical, TR-FRET, uHTS, NAE and Ubc12. NEDD8-conjugating enzyme Ubc12 (Homo sapiens) + NEDD8-activating enzyme E1 regulatory …. inhibition, % at 25 µM. actives 0.58% (n = 360,000). AID 651699, 2012; in the data active = inhibition above about 36%
PKA-R1A activ: activators of PKA-R1A holoenzyme, primary screen, biochemical, fluorescence polarization, Cy5-IP20, bovine R1A, mouse PKAc; cAMP-dependent protein kinase type I-alpha regulatory subunit (Bos taurus) + …; PKA-R1A dissociation; scaled: DMSO 0%, 113 µM cGMP 100%; actives 0.083% (n = 340,000); activation, % at 11.4 µM;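 active = percent activation above the mean of all tested compounds plus 3 SD, cut at about 19% in these data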;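 also: higher means more PKAc released from R1A so a rise in polarization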
Tn6 DDE FP: inhibitors of Tn6 peptide binding to fibrin DD(E), primary screen, biochemical, fluorescence polarization, human fibrin, Tn6 probe; Fibrinogen beta chain (Homo sapiens), P02675; Fibrin DD(E) TRITC-Tn6 fluorescence polarization displacement; inhibition, % at 8.3 µM; actives 0.21% (n = 370,000); AID 720509, 2013;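 active = inhibition above a per-campaign cutoff: mean of compounds within control limits plus 3 SD, cut at about 15% in these data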
DDE Tn7 FP inh: inhibitors of Tn7 peptide binding to fibrin DD(E), primary screen, biochemical, fluorescence polarization, human fibrin, Tn7 probe; Fibrinogen beta chain (Homo sapiens), P02675; FP displacement of FITC-Tn7 peptide from fibrin DD(E); 0% = median of compound wells per plate; inhibition, % at 8.3 µM; actives 0.13% (n = 370,000);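 active = inhibition above the mean of compounds falling within the control limits plus 3 SD of them, cut at about 14% in these data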
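system = human fibrin DD(E) protein | quantity = DD(E) 2 µM final | medium = Tris/NaCl/CaCl2 buffer, pH 7.8 | also added = labelled Tn7 tracer, 0.1 µM | compound dosing = single point at 8.3 µM | timing = compound with protein 10 min, then 3 h after probe, room temperature | signal = FP measurement | benchmarks = Aha-Tn7 high control | repeats = one replicate per compound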
PKA-R2B act: activators of PKA-R2B holoenzyme, primary screen, biochemical, fluorescence polarization, Cy5-IP20, human | cAMP-dependent protein kinase catalytic subunit beta (Homo sapiens) + cAMP-dependent … | PKA-R2B holoenzyme dissociation; R2B truncated from residue 108, S112A mutant; 0% DMSO only, 100% 113 µM cGMP | activation, % at 11.4 µM | actives 0.079% (n = 340,000);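 active = activation above a cutoff set at the mean over all compounds plus 3 SD, cut at about 18% in these data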;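 also: higher means more holoenzyme dissociation and a rise in polarization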
Target sequence (P31323 whole entry, looked up, other chains not shown, the tested form may be a part): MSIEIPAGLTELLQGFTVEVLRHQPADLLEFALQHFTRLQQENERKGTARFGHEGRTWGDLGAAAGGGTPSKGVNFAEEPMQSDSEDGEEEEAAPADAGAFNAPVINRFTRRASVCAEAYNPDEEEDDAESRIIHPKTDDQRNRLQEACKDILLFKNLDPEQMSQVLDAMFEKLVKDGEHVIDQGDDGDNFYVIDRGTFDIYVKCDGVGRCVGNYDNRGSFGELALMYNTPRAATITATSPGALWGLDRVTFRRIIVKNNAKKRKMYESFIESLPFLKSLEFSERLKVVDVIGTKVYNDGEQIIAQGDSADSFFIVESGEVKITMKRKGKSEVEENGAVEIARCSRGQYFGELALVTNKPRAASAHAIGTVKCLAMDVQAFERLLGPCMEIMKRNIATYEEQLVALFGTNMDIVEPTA
Neddyl inh conf: blockade of NEDD8 conjugation to cullin – biochemical, TR-FRET, single concentration, confirmation | shares compounds with Neddyl block | TR-FRET cullin neddylation biochemical assay | calls only at 25 µM | actives 13% (n = 1,800) | AID 652217, 2013; in the data active = inhibition above about 40%;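 also: neddylation substrate is the cullin 1 ring ligase complex with SKP2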
Numbers stand for hits; - = inactive; . = no result shown; + = active, no number.

SMILES	Neddyl block	PKA-R1A activ	Tn6 DDE FP	DDE Tn7 FP inh	PKA-R2B act	Neddyl inh conf
CC(=O)Nc1nc(CC(C)C)cc(-c2ccco2)c1C#N	44.7	-	-	-	-	-
COc1cccc(CNCc2ccccc2OC)c1	-	-	-	-	-	.
Nc1nnnn1/N=C/c1ccc(O)cc1	-	-	-	-	-	.
Cc1ccc(NC(=O)c2cc(Cl)ccc2[N+](=O)[O-])cc1C	-	-	-	-	-	.
C=CCCC[C@H]1OC(=O)[C@H](C)NC(=O)[C@H](C(C)C)NC(=O)[C@@H]2CCCN2C(=O)[C@H](Cc2ccccc2)OC(=O)[C@@H](C(C)C)N(C)C(=O)[C@H](C(C)C)NC(=O)C1(C)C	.	.	-	-	.	.
O=C(O)c1ccc(CN2C[C@@H](CO)O[C@@H](n3cnc4c(Nc5ccccc5)ncnc43)C2)cc1	-	.	-	-	.	.
COc1ccccc1OCC(=O)/C=C1/N(C)c2ccccc2C1(C)C	46.4	-	-	-	-	-
O=C1N2Cc3ccccc3C2CS(=O)(=O)N1C1CCCC1 (stereo unspecified)	.	.	-	-	.	.
COc1ccc(N(C(=O)c2snc(C(N)=O)c2N)C(C(=O)NC2CCCC2)c2ccco2)cc1 (stereo unspecified)	-	-	-	-	-	.
Oc1ccccc1CNc1cnc2ccccc2c1	50	-	-	-	-	.
Cc1ccc(-c2cc3nc(-c4ccccc4)cc(N)n3n2)cc1	44	-	-	-	-	-
C=CCSc1nc(N)c2c3c(sc2n1)CN(C)CC3	-	-	-	-	-	.
CCc1ccc(-n2ncc(Cl)c(Oc3ccc(OC)cc3)c2=O)cc1	.	.	-	-	.	.
CCOC(=O)C1CCCN(c2cc(C)nc3cc(-c4ccc(F)cc4)nn23)C1 (stereo unspecified)	57	-	-	-	-	-
COc1ccc(-n2nnc3c(SCC(=O)Nc4ccccc4F)ncnc32)cc1	42.4	-	-	-	-	-
Cc1ccc(NC(=O)Cc2nnc(SCC(=O)Nc3nncs3)n2C)c(C)c1	-	-	-	-	-	.
O=C(N[C@H](C(=O)N1CCC[C@H]1C(=O)NCCc1ccccc1Cl)c1ccccc1)c1cccs1	.	.	-	-	.	.
CCCCC[n+]1cccc2c3ccccc3ccc21	.	-	-	-	-	.
COCCOC(=O)c1cc(C(=O)c2cc(F)ccc2O)coc1=N	46.6	-	-	-	-	-
C[C@H]1[C@@H](NC(=O)c2cccc(N(C)C)c2)CC[C@@]23CCCN2C(=O)CCC[C@@H]13	.	.	-	-	.	.
COc1ccc(CCNc2oc(-c3ccco3)nc2C#N)cc1	45	-	-	-	-	+
O=C(O)c1cc(-c2ccc3c(c2)OCO3)nc2ccc(Cl)cc12	54	-	-	-	-	.
COCCCNC(=S)NNC(=O)c1ccccc1Br	-	-	-	-	-	.
Cc1ccc(Nc2nc(C)nc3c2oc2ccccc23)cc1	37	-	-	-	-	.
CNc1nc2c(C)cccn2c(=O)c1C=NCc1ccccc1	-	-	-	-	-	.
SMILES	Neddyl block	PKA-R1A activ	Tn6 DDE FP	DDE Tn7 FP inh	PKA-R2B act	Neddyl inh conf
COc1ccc(CCn2c(O)cc3nn(-c4nc5ccccc5s4)c(=O)c-3c2C)cc1	75	-	-	-	-	.
COc1cccc(C(=O)N2CCCC(c3nc(-c4cccs4)no3)C2)c1 (stereo unspecified)	-	-	-	-	-	.
CSc1nc(N)c2c3c(sc2n1)CN(C)CC3	41.2	-	-	-	-	-
O=C1C=CC(=O)c2c(O)c(N3CCN(CCOCCO)CC3)c(Br)c(O)c21	-	-	31	-	-	.
COc1cccc(CC(=O)n2nc(N)c3cc4ccc(OC)cc4nc32)c1	41	-	-	-	-	-
COc1ccc(C(=O)NC[C@H]2O[C@@H](n3cnc4c(N)ncnc43)[C@H](O)[C@@H]2O)cc1OC	-	.	-	-	.	.
